Reference: the EternaBench riboswitch data

System: MS2 coat protein
Assay: apparent Kd, MS2 coat protein; higher = weaker binding; RNA-MaP array; FMN 200 µM where present
Outline: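 Two titrations, one without ligand and one with constant ligand, were run with SNAP-549-labelled MS2 coat protein from 0.7 or 1.5 nM, doubling to 3 µM. The targets were designs transcribed by stalled E. coli RNA polymerase on Illumina sequencing-chip clusters, in 100 mM Tris-HCl pH 7.5, 80 mM KCl, 4 mM MgCl2, BSA, DTT, yeast tRNA and Tween-20. The apparent Kd is the median of filtered per-cluster binding-curve fits, with green signal normalised to red-channel RNA signal and control-cluster median Fmax.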

[1] = designed as: OFF switch for flavin mononucleotide, no ligand
[2] = ligand present: flavin mononucleotide, designed as: OFF switch for flavin mononucleotide
[3] = designed as: ON switch for flavin mononucleotide, no ligand
[4] = ligand present: flavin mononucleotide, designed as: ON switch for flavin mononucleotide

Sequence: AGCGUGGAGACAGGAUAUGAGAAUAGAUAGAAAUCAGAAGGGUCACAUGAGGAUCACCCAUGUAAAGUCUUGAGGAUGAGUGAU
- apparent Kd [1]: 86.5 nM
- apparent Kd [2]: 208 nM

Sequence: AUUGUUAAGUUAGGAUAUAGUAAAAUAAUUUAGUUAGAAGGAGCUCACAUGAGGAUCACCCAUGUAAGAGGAUCACCCAUGUAU
- apparent Kd [1]: 25.6 nM
- apparent Kd [2]: 20.1 nM

Sequence: UGAUAGGACAGAGGAUAUACGGAUAGGAUCUACUAUCUUCCUCAAAUAACAUGAGGAUCACCCAUGUAGAAGGCUGUCCUAUCU
- apparent Kd [1]: 126 nM
- apparent Kd [2]: 887 nM

Sequence: GUGCGGGUGCCACAGGAUAUACGUGGAUCGACAUGAGGAUCACCCAUGUAUAUCCUAAUAAUUGCGUAGAAGGGUGGUCAGCCGU
- apparent Kd [3]: 845 nM
- apparent Kd [4]: 149 nM

Sequence: AGCACGAAGAUUAUUAUGAAUAAACAUGAGGAUCACCCAUGUAAGGAUAUCGACUCGAAUAGAGUCGAGAAGGUACAUACGUGC
- apparent Kd [1]: 11 nM
- apparent Kd [2]: 51.8 nM

Sequence: GCAGUAAAUAAAUGCACAUGAGGAUCACCCAUGUGGGAGGCACAGGAUAUCGCACCAUAGUGGCGCGAGAAGGGUGAUAAUCUC
- apparent Kd [3]: 416 nM
- apparent Kd [4]: 57.8 nM

Sequence: GUUUUUCCUCAUGUACAUGAGGAACAUGAGGAUCACCCAUGUAGAAGGAAUUUUUUUAAGUUUAGUUAGGAUAUACAUAUAUUG
- apparent Kd [1]: 106 nM
- apparent Kd [2]: 71.5 nM

Sequence: GCUAUCAAUGUCAGGAUAUUUAUUUGGGCUUAAUUGAAGAAGGGACAUGAGGAUCACCCAUGUGGCGCAGAGUU
- apparent Kd [1]: 36.9 nM
- apparent Kd [2]: 202 nM

Sequence: AAUUUUUAACAGAAGGCGUUUAUAUUUAAGUUACGAGGAUAUGUAUAACAUGAGGAUCACCCAUGUAACAUGGAUAUUUAAUAA
- apparent Kd [3]: 10.3 nM
- apparent Kd [4]: 8.49 nM

Sequence: GUCAGCUCGUGAGGAUAUACAUGUGCUGGAGACAGCACUAAUUAAAUCACAUGAGGAUCACCCAUGUAGAAGGCACGAGCUGAU
- apparent Kd [1]: 16.6 nM
- apparent Kd [2]: 26.4 nM

Sequence: GCUAGUAUUGCAGGAUAUUGAGAAUAAUUAUUCCAAGAAGGGCAUAACAUGAGGAUCACCCAUGUAUUCCUUAGUGAUACUAGC
- apparent Kd [1]: 4.39 nM
- apparent Kd [2]: 4.44 nM

Sequence: UUCCGACAUGAGGAUCACCCAUGUAAGGAUAUGUAUCCUUCGGCCCGAACCAGAGGAAGCAGAAGGUACAGGGA
- apparent Kd [1]: 31.3 nM
- apparent Kd [2]: 20 nM

Sequence: GAAUCGAAAAUACGAGCAUGUACACAGGAUAUCCCGUGACAUGAGGAUCACCCAUGUAACACAUUGGAGAAGGGUGUUCACGUA
- apparent Kd [3]: 153 nM
- apparent Kd [4]: 14.8 nM

Sequence: UAAAAGACUAGCAUGGUAACCUUCACAUGAGGAUCACCCAUGUAGGAUAUGAGCAGAAAAUCUGCUCAGAAGGACAUGCUAGUC
- apparent Kd [1]: 3.31 nM
- apparent Kd [2]: 3.67 nM

Sequence: UUCUUACAUGAGGAUCACCCAUGUCAGGAUAUCUCCUCACUGCGCUUGCGCAGUGAAUAGAGAAGGGACAGGCU
- apparent Kd [1]: 51.3 nM
- apparent Kd [2]: 43.8 nM

Sequence: GUCAGAAGUGCAGGAUAUGCUGAGGCAUUCGCGGCAGAAGGGCACAUGAGGAUCACCCAUGUAGCCGGGUAUUGUACCUUAUCA
- apparent Kd [1]: 6.36 nM
- apparent Kd [2]: 9.16 nM

Sequence: GGGUACAUCGGAGGAUAUGAUGUAAAUACAUGAGGAUCACCCAUGUCGAUGGAGACAUCGGAGAUUGAGAAGGCCGAUGUACCG
- apparent Kd [3]: 88.2 nM
- apparent Kd [4]: 32.2 nM

Sequence: GCUCUUGUCAAGAAGGGCUCGCGGUACGCUGCAGCAGGAUAUUGACAUGAGGAUCACCCAUGUCGACCGGAACAUCUUUGAGGG
- apparent Kd [1]: 13.3 nM
- apparent Kd [2]: 134 nM

Sequence: GCACAUGGCAUAGGAUAUAGAACGAUAGUUGAAAUAGAUUGUUGGAAUUUACUAGAAGGAUGAGACAUGAGGAUCACCCAUGUA
- apparent Kd [3]: 34.9 nM
- apparent Kd [4]: 28.6 nM

Sequence: AAAAAGUGAGGAUAUACGCUGUGGAGUAGACACAACCAGUCGUAGAAGGCACAUGAGGAUCACCCAUGUUCAAA
- apparent Kd [1]: 27.2 nM
- apparent Kd [2]: 30.1 nM

Sequence: GCCAUCACAUGAGGAUAUGCUCCCGUUUCGGGAGCAGAAGGCGUGUCAUAAGACAUGAGGAUCACCCAUGUAGUUAAGAUGGCA
- apparent Kd [3]: 399 nM
- apparent Kd [4]: 12.7 nM

Sequence: GCCAGGCGAGGAUAUGCGAGGUAGCCUUUGUCCGGAUACUGACAUGAGGAUCACCCAUGUAGAAGGUGCCUAGG
- apparent Kd [1]: 70.2 nM
- apparent Kd [2]: 258 nM

Sequence: GGAAUACAUGAGGAUCACCCAUGUAAGGAUAUGCUGAUUAAUUAAUUAUAAUUAUGCAGCAGAAGGUACAAAGG
- apparent Kd [1]: 85.9 nM
- apparent Kd [2]: 104 nM

Sequence: CUACCUUAUGAGAAGGCGGUCAUGAAACAUGAUCGAGGAUAUCAUGUAAACAUGAGGAUCACCCAUGUAUGGGUAUUAUGGUAC
- apparent Kd [3]: 170 nM
- apparent Kd [4]: 33 nM

Sequence: AGGAUUGUGCUAGGAUAUCCAGGUUUGCAGCGAGGAGAAGGAGCACAUGAGGAUCACCCAUGUUCUCAAAGGCCACGGCAAUAU
- apparent Kd [1]: 6.98 nM
- apparent Kd [2]: 13.4 nM

Sequence: GUAGCAUACCGAGGAUAUUCACCGGAAACGGAAACAUGAGGAUCACCCAUGUGGCGAAAGCCUUGGGAGAAGGCGGAAUGCUAC
- apparent Kd [3]: 195 nM
- apparent Kd [4]: 24.5 nM

Sequence: UGCCUACAUGAGGAUCACCCAUGUGAGGAUAUCCUGCGAGGAUCAAAAGAUCCUCGUGGGAGAAGGCGCUUGGA
- apparent Kd [1]: 18.9 nM
- apparent Kd [2]: 32.3 nM

Sequence: AGGGAUAAAGGAUAUACAUGAGGAUCACCCAUGUUGAGGAAGGUUAGAGGUGGCGAUAGUAGAAGGUUAGGUAG
- apparent Kd [1]: 89.2 nM
- apparent Kd [2]: 54.7 nM

Sequence: CUUGGUACUCGAGGAUAUCACAUGAACUACCGAACAUGAGGAUCACCCAUGUGAGAAGGCGAGUUCUGUCCGAUAAAAUUACUC
- apparent Kd [1]: 6.68 nM
- apparent Kd [2]: 11 nM

Sequence: UAACGCGCAUGCAAGGAUAUGUGCAGAGCUACAUGAGGAUCACCCAUGUGGUUAUGCUAUUGAAAACAGAAGGUGCCCUCGCUCA
- apparent Kd [3]: 25.8 nM
- apparent Kd [4]: 24.3 nM

Sequence: UGUCGGAGCAGAGGAUAUUACAUGAGGAUCACCCAUGUAUGAACCAAUAGCUGGAAAGAGCAAUGUAAGAAGGCUGCUCCGACA
- apparent Kd [1]: 19.7 nM
- apparent Kd [2]: 181 nM

Sequence: UCGUUGUCAGGAUAUCGUGUAUACAACGUUAGUUCUAUGUGCGAGAAGGGACAUGAGGAUCACCCAUGUUACGU
- apparent Kd [1]: 69.2 nM
- apparent Kd [2]: 213 nM

Sequence: UAGGUGUGAGGAUAUGGUAAAGAAAAGAUGAUGAAAGAACUCCAGAAGGCACAUGAGGAUCACCCAUGUAGAUG
- apparent Kd [1]: 26.3 nM
- apparent Kd [2]: 54.5 nM

Sequence: GGAGCAGGGUCAGGAUAUGUAGGUAGACGGCAAAUAGAAGGGACAUGAGGAUCACCCAUGUAACAUUAAAAUGAAGCAAGGGAG
- apparent Kd [1]: 66.4 nM
- apparent Kd [2]: 71.5 nM

Sequence: CCGCUGUGAGGAUAUUAGUAGUAGUCAGAAUAGACUAUUACUGAGAAGGCACAUGAGGAUCACCCAUGUGGCGG
- apparent Kd [1]: 22.4 nM
- apparent Kd [2]: 31.7 nM

Sequence: AAAUCAGUAGGAUAUACGAUUUUAUACUAGAUAGAGGAACCACAUGAGGAUCACCCAUGUAGAAGGACUAGAUA
- apparent Kd [1]: 14.6 nM
- apparent Kd [2]: 14.9 nM

Sequence: AUAUAUAUUAGAGGAUAUGUGUUCAUGUUACAUGAGGAUCACCCAUGUUUAGGUUGAUUUAUCUUACAGAAGGCUAUACAAUCA
- apparent Kd [1]: 71.5 nM
- apparent Kd [2]: 76 nM

Sequence: UUUUAGGCAGGAUAUACAUUUUUUUUAUUAUCCUCAUUAUUACAUGAGGAUCACCCAUGUAGAAGGGCCAUUUU
- apparent Kd [1]: 48.1 nM
- apparent Kd [2]: 50.2 nM

Sequence: UAUUAGCUAGGAUAUACAUGAGGAUCACCCAUGUCACGGGUCCACUCGUCCUAUGCGUGUAGAAGGAGCGACCC
- apparent Kd [1]: 20.6 nM
- apparent Kd [2]: 22.4 nM

Sequence: GUUCUGCCUCCUGCCGGAACAUGAGGAUCACCCAUGUUGCCUGAGGAUAUCCUAUGGCGUCCACAGGAGAAGGCAGGCAGCAUA
- apparent Kd [1]: 18.6 nM
- apparent Kd [2]: 19.6 nM

Sequence: UCGUUUAUACAAGGAUAUCAAUUAUAGCUAAAUUCAACAUGAGGAUCACCCAUGUAACUAUGGAGUGAGAAGGUGUAAUGGCUU
- apparent Kd [3]: 116 nM
- apparent Kd [4]: 310 nM

Sequence: GCGUACAUAUCAGGAUAUCAUAUUAUUGUUUAACUCAGUGUAUACAUGAGGAUCACCCAUGUUCUUGAGAAGGGAUAUGUACGC
- apparent Kd [1]: 8.15 nM
- apparent Kd [2]: 8.79 nM

Sequence: AGAUAACAUGAGGAUCACCCAUGUGAGGAUAUUUACUCAAGAGCUUCGGCUCUCAGGUGAAGAAGGCACAAUGA
- apparent Kd [1]: 55.9 nM
- apparent Kd [2]: 83.4 nM

Sequence: UAAGCGCAGGAGAAGGGCACUGGACGCUCGCUACAUGAGGAUCACCCAUGUGCAGGAUAUCCGGCGCCGCCCGCAAACUCGGCG
- apparent Kd [1]: 5.14 nM
- apparent Kd [2]: 13.3 nM

Sequence: UAUAUGUCAGGAUAUCGAUUGGUACGGAAUUCGGUACUGGUUGAGAAGGGACAUGAGGAUCACCCAUGUUUUUC
- apparent Kd [1]: 38.5 nM
- apparent Kd [2]: 228 nM

Sequence: UCUACGCGAAUCCAGAUGGAUAGCACAUGAGGAUCACCCAUGUAGGAUAUGCUACACAAAGUGUAGCAGAAGGACAAGCGUAGA
- apparent Kd [1]: 28.3 nM
- apparent Kd [2]: 32.3 nM

Sequence: UUAGAAUUGUUAGGAUAUUAAUUAUUUUUUAGUAUGAUCUACAUGAGGAUCACCCAUGUUAAAUAUAAGAAGGAACGUUUUAUU
- apparent Kd [1]: 51.8 nM
- apparent Kd [2]: 52 nM

Sequence: GGUGCCAUGUAGAAGGCAGAUCUGAUUCAGAUCUGAGGAUAUACAUGAGGAUCACCCAUGUGAAGGCACCGCACGAGAGUGCAA
- apparent Kd [1]: 8.21 nM
- apparent Kd [2]: 24 nM

Sequence: UGUCGGAGCAGAGGAUAUUACAUGAGGAUCACCCAUGUAUGAACCAAUAGCUGGAAACAUCAAUGUAAGAAGGCUGCUCCGACA
- apparent Kd [1]: 10.2 nM
- apparent Kd [2]: 72.5 nM

Sequence: GCCAUCGCGUGAGGAUAUGGCACCGUUUCGGUGCCAGAAGGCAUGUCAAAUGACAUGAGGAUCACCCAUGUAGUUAAGAUGGCA
- apparent Kd [3]: 180 nM
- apparent Kd [4]: 13.2 nM

Sequence: CCAUAUAACUGAGGAUAUACUCACCACUAACAUGUAGAAGGCAGACAUGAGGAUCACCCAUGUGAUUUCUCAAUAUUAUACAUC
- apparent Kd [1]: 901 nM
- apparent Kd [2]: 658 nM

Sequence: GGUACCAUCACAGGAUAUGCUAUCCUUUGGGUAGCAGAAGGGUGAUAACAUGAGGAUCACCCAUGUGGUACCGGGCGUGAGCCC
- apparent Kd [3]: 1030 nM
- apparent Kd [4]: 197 nM

Sequence: GGUCCAACAUGAGGAUAUAGCACCUUAUUGGUGCUAGAAGGCGUGUCGGUAGACAUGAGGAUCACCCAUGUAUUACAAUGGACC
- apparent Kd [3]: 140 nM
- apparent Kd [4]: 27 nM

Sequence: GUACCUUAUGAGAAGGCGAUCAUAAAACAUGAUCGAGGAUAUCAUGAAAACAUGAGGAUCACCCAUGUAUGGGUAUUAUGGUAC
- apparent Kd [3]: 37.3 nM
- apparent Kd [4]: 16.7 nM

Sequence: GAGCUCAAGCAGAAGGCCAUAUGUCAAUCGACAUGAGGAUCACCCAUGUAUGAGCUCGGCGUCGUGGAGGAUAUGCAGGCUCUA
- apparent Kd [3]: 351 nM
- apparent Kd [4]: 17.6 nM
